Assay type in all cases: cell-based
Assay [1] deals with T1, RNA polymerase II (Mus musculus) (UniProt P08775+Q8CFI7+P97760+A0A3Q4L2S8+Q80UW8+P61219+P62488+Q923G2+P60898+O08740+Q63871+P62876). Nature of the assay: Inhibition of RNA polymerase II in mouse B16-F1 migrating cells assessed as fold change in Larp4-RNA stability at 0.1 mM measured by ChIP-seq analysis relative to control cells.
The target in assay [2] is T1, RNA polymerase II (Mus musculus). Briefly: Inhibition of RNA polymerase II in mouse B16-F1 migrating cells assessed as fold change in Sh3bgrl3-RNA stability at 0.1 mM measured by […] analysis relative to control cells.
For assay [3] the target is unchanged. Briefly: Inhibition of RNA polymerase II in mouse B16-F1 migrating cells assessed as fold change in Acbd6-RNA stability at 0.1 mM measured by […] analysis relative to control cells.
Assay [4] has the same target. Nature of the assay: Inhibition of RNA polymerase II in mouse B16-F1 migrating cells assessed as fold change in Dido1-RNA stability at 0.1 mM measured by […] analysis relative to control cells. Put shortly:
(§1)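 Mouse B16-F1 melanoma cells grown to confluence on fibronectin in DMEM/10% FCS at 37 °C, 7% CO2. Migration induced by multiple scratches and 3 h incubation; unscratched controls. DRB 0.1 mM added 3 h before lysis. RNA from poly A-selected mRNA was sequenced (RNA-seq, three replicates per DRB group). Fold change computed for DRB-treated migrating vs DRB-treated control cells; cutoffs fold change >1.3, FDR <0.05.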

Assay [5] has the same target. Briefly: Inhibition of RNA polymerase II in mouse B16-F1 migrating cells assessed as fold change in Trpv2-RNA stability at 0.1 mM measured by […] analysis relative to control cells.
For assay [6] the target is unchanged. Briefly: Inhibition of RNA polymerase II in mouse B16-F1 migrating cells assessed as fold change in Rest-RNA stability at 0.1 mM measured by […] analysis relative to control cells.
Assay [7] has the same target. Briefly: Inhibition of RNA polymerase II in mouse B16-F1 migrating cells assessed as fold change in AU019823-RNA stability at 0.1 mM measured by […] analysis relative to control cells.
The target is the same in assay [8]. Briefly: Inhibition of RNA polymerase II in mouse B16-F1 migrating cells assessed as fold change in Arpc4-RNA stability at 0.1 mM measured by […] analysis relative to control cells.
For assay [9] the target is unchanged. Briefly: Inhibition of RNA polymerase II in mouse B16-F1 migrating cells assessed as fold change in Gtf3c4-RNA stability at 0.1 mM measured by ChIP-seq analysis relative to control cells.
The target is the same in assay [10]. Nature of the assay: Inhibition of RNA polymerase II in mouse B16-F1 migrating cells assessed as fold change in Nrp1-RNA stability at 0.1 mM measured by […] analysis relative to control cells.
For assay [11] the target is unchanged. Briefly: Inhibition of RNA polymerase II in mouse B16-F1 migrating cells assessed as fold change in 2310030G06Rik-RNA stability at 0.1 mM measured by […] analysis relative to control cells.
Assay [12] has the same target. Briefly: Inhibition of RNA polymerase II in mouse B16-F1 migrating cells assessed as fold change in Cul4b-RNA stability at 0.1 mM measured by […] analysis relative to control cells. Put shortly: as §1
Assay [13] has the same target. Briefly: Inhibition of RNA polymerase II in mouse B16-F1 migrating cells assessed as fold change in Alkbh8-RNA stability at 0.1 mM measured by […] analysis relative to control cells.
For assay [14], the target named is Histone-lysine N-methyltransferase EZH2 (Mus musculus) (UniProt Q61188). Briefly: Inhibition of EZH2 in mouse B16-F1 migrating cells assessed as fold change in H3K27me3-independent regulated Skil-mRNA expression at 3 uM measured by […] analysis relative to control cells. The method, boiled down:
(§2)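 Confluent B16-F1 cells on fibronectin-coated plates were scratched at multiple sites, washed once with DMEM and left to migrate 3 h in growth medium (37 °C, 7% CO2); unscratched cells served as control. GSK343 (3 µM) was added 3 h before lysis. Poly A mRNA was sequenced (RNA-seq), with 5 replicates for untreated and 3 for treated cells. Differential expression was called by linear model with batch correction, at FDR <0.05 and fold change ≥1.3.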

Assay [15] has the same target. Briefly: Inhibition of EZH2 in mouse B16-F1 migrating cells assessed as fold change in H3K27me3-dependent regulated Mir22hg-mRNA expression at 3 uM measured by […] analysis relative to control cells. The method, boiled down: as §2
The target is the same in assay [16]. Briefly: Inhibition of EZH2 in mouse B16-F1 migrating cells assessed as fold change in H3K27me3-independent regulated Adgrg1-mRNA expression at 3 uM measured by […] analysis relative to control cells. The method, boiled down: as §2
Assay [17] has the same target. Nature of the assay: Inhibition of EZH2 in mouse B16-F1 migrating cells assessed as fold change in H3K27me3-buffered regulated Rhbdf2-mRNA expression at 3 uM measured by […] analysis relative to control cells. The method, boiled down: (§3)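 Confluent B16-F1 cells on fibronectin-coated plates, cultured at 37 °C and 7% CO2, were scratched at multiple sites to induce migration. They were then held 3 h in growth medium containing 3 µM GSK343, with the inhibitor added 3 h before lysis. Unscratched cells served as controls. Poly A mRNA was analysed by RNA-seq (n=3 GSK343, n=5 controls). Linear models removed batch effects, and buffered genes were those altered only under GSK343 (FDR <0.05, fold change >1.3).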

For assay [18] the target is unchanged. Nature of the assay: Inhibition of EZH2 in mouse B16-F1 migrating cells assessed as fold change in H3K27me3-independent regulated Coq10b-mRNA expression at 3 uM measured by […] analysis relative to control cells. Put shortly: as §2
For assay [19] the target is unchanged. Briefly: Inhibition of EZH2 in mouse B16-F1 migrating cells assessed as fold change in H3K27me3-buffered regulated Ankrd26-mRNA expression at 3 uM measured by […] analysis relative to control cells. Put shortly: as §3
Assay [20] shares this target. Nature of the assay: Inhibition of EZH2 in mouse B16-F1 migrating cells assessed as fold change in H3K27me3-dependent regulated Pxdc1-mRNA expression at 3 uM measured by […] analysis relative to control cells. Put shortly: as §2
Assay [21] has the same target. Briefly: Inhibition of EZH2 in mouse B16-F1 migrating cells assessed as fold change in H3K27me3-buffered regulated Rap2a-mRNA expression at 3 uM measured by […] analysis relative to control cells. Put shortly: as §3
The target is the same in assay [22]. Briefly: Inhibition of EZH2 in mouse B16-F1 migrating cells assessed as fold change in H3K27me3-buffered regulated Clk1-mRNA expression at 3 uM measured by […] analysis relative to control cells. Put shortly: as §3
The target is the same in assay [23]. Briefly: Inhibition of EZH2 in mouse B16-F1 migrating cells assessed as fold change in H3K27me3-buffered regulated Pde4d-mRNA expression at 3 uM measured by ChIP-seq analysis relative to control cells. The method, boiled down: as §3
Assay [24] has the same target. Nature of the assay: Inhibition of EZH2 in mouse B16-F1 migrating cells assessed as fold change in H3K27me3-buffered regulated Pcf11-mRNA expression at 3 uM measured by […] analysis relative to control cells. Put shortly: as §3

Chain of Histone-lysine N-methyltransferase EZH2 (Mus musculus) (Q61188 whole entry): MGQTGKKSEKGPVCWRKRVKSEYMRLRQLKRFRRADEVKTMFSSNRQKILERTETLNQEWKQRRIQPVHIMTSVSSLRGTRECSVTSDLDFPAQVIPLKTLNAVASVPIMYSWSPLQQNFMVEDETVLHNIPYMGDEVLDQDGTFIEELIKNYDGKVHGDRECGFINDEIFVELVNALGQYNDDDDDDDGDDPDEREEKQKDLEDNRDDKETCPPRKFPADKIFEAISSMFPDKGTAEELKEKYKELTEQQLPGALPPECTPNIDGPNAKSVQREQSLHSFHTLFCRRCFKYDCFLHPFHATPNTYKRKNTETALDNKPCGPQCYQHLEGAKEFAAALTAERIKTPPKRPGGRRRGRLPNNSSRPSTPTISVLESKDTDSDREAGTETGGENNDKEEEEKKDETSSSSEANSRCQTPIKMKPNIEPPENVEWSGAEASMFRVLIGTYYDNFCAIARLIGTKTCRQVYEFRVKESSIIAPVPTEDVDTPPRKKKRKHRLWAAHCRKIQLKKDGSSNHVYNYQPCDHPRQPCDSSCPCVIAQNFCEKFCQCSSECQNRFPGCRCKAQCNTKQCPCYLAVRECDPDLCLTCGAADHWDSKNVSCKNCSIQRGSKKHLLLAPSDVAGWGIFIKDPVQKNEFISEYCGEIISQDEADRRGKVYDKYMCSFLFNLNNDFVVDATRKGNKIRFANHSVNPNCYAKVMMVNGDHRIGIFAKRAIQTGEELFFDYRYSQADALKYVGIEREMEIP

For the compound `OC[C@H]1O[C@@H](n2cnc3cc(Cl)c(Cl)cc32)[C@H](O)[C@@H]1O`, the log2FC is -0.9 in assay [1]; 0.55 in [2]; 0.43 in assay [3]; -0.53 in assay [4]; 0.41 in assay [5]; -0.79 in [6]. Further, the log2FC in assay [7] is -0.59; in assay [8] it was 0.44; in assay [9], -0.54; in [10] it was -0.73; in [11], -0.91; in assay [12] it was -0.49. For the same compound, the log2FC in [13] is -0.55.

In the case of `CCCc1cc(C)[nH]c(=O)c1CNC(=O)c1cc(-c2ccnc(N3CCN(C)CC3)c2)cc2c1cnn2C(C)C`, the log2FC in [14] was 0.42; in [15], 0.05; in [16], 0.48; in assay [17], -0.57; in [18], 0.56; in [19], -0.47. Moreover, the log2FC is -0.09 in assay [20]; 0.56 in assay [21]; -0.75 in [22]; 0.75 in assay [23]; -0.39 in [24].

These data come from ChEMBL document CHEMBL5674883, “The Heterochromatin Landscape in Migrating Cells and the Importance of H3K27me3 for Associated Transcriptome Alterations” (Cells, 2018).
